Assays:
Homo sapiens [1] = assay: Inhibition of HMG-CoA reductase in human assessed as decrease in AUC (0 to 24 hrs) of mevalonate level in plasma at 20 mg administered as single dose relative to control; format: functional
Plasma [2] = assay: fCmax in human plasma at 80 mg administered as single dose; format: ADME, cell-free
Procedure, shortened: (§1)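 Phase 1 single ascending oral dose in healthy volunteers, with N per dose group. Total plasma Cmax and AUC(0-∞) were measured. Free-drug exposures were derived from these using plasma protein binding (human plasma fu measured at 0.5 μg/mL).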

Homo sapiens [3] = assay: Inhibition of HMG-CoA reductase in human assessed as decrease in AUC (0 to 72 hrs) of mevalonate level in plasma at 80 mg administered as single dose relative to control; format: functional
[4] = AUC (0 to infinity) in human plasma at 5 mg administered as single dose; format: ADME, cell-free; design: dose 5 mg, time infinity
Procedure, shortened: (§2)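 Phase 1 single ascending oral dose in healthy volunteers, about 5–6 subjects per dose. Total plasma drug Cmax and AUC(0-∞) were measured. Free-drug exposures were derived using plasma protein binding.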

Plasma [5] = assay: fCmax in human plasma at 160 mg administered as single dose; format: ADME, cell-free; procedure, shortened: as §1
[6] = Terminal half life in human plasma at 20 mg administered as single dose; format: ADME, cell-free; conditions: read-out: beta t1/2 (converted)
Homo sapiens [7] = assay: Inhibition of HMG-CoA reductase in human assessed as decrease in AUC (0 to 72 hrs) of mevalonate level in plasma at 20 mg administered as single dose relative to control; format: functional
Plasma [8] = assay: fCmax in human plasma at 20 mg administered as single dose; format: ADME, cell-free; procedure, shortened: as §1
[9] = Cmax in human plasma at 20 mg administered as single dose; format: ADME, organism-based; design: dose 20 mg; procedure, shortened: as §2
Homo sapiens [10] = assay: Inhibition of HMG-CoA reductase in human assessed as decrease in AUC (0 to 72 hrs) of mevalonate level in plasma at 1 mg administered as single dose relative to control; format: functional
[11] = AUC (0 to infinity) in human plasma at 20 mg administered as single dose; format: ADME, cell-free; design: dose 20 mg, time infinity; procedure, shortened: as §2
Liver = assay: Ratio of fAUC (0 to 24 hrs) in liver to plasma in Sprague-Dawley rat at 25 mg/kg, po; format: ADME, organism-based; design: dose 25 mg/kg, route oral; conditions: other tissue
Procedure, shortened: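 Sprague-Dawley rats given a single oral dose (10 or 25 mg/kg). Free drug measured in liver and plasma at 0, 0.5, 1, 2, 3, 4, 7 and 24 h, n = 3/time point.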

[12] = Terminal half life in human plasma at 1 mg administered as single dose; format: ADME, cell-free; conditions: read-out: beta t1/2 (converted)
Plasma [13] = assay: fAUC (0 to infinity) in human plasma at 5 mg administered as single dose; format: ADME, cell-free; procedure, shortened: as §1
[14] = AUC (0 to infinity) in human plasma at 80 mg administered as single dose; format: ADME, cell-free; design: dose 80 mg, time infinity; procedure, shortened: as §2
Plasma [15] = assay: fCmax in human plasma at 5 mg administered as single dose; format: ADME, cell-free; procedure, shortened: as §1
Homo sapiens [16] = assay: Inhibition of HMG-CoA reductase in human assessed as decrease in AUC (0 to 24 hrs) of mevalonate level in plasma at 160 mg administered as single dose relative to control; format: functional
[17] = Terminal half life in human plasma at 160 mg administered as single dose; format: ADME, cell-free; conditions: read-out: beta t1/2 (converted)
[18] = AUC (0 to infinity) in human plasma at 160 mg administered as single dose; format: ADME, cell-free; design: dose 160 mg, time infinity; procedure, shortened: as §2
[19] = Terminal half life in human plasma at 5 mg administered as single dose; format: ADME, cell-free; conditions: read-out: beta t1/2 (converted)
[20] = Cmax in human plasma at 5 mg administered as single dose; format: ADME, organism-based; design: dose 5 mg; procedure, shortened: as §2
Plasma [21] = assay: fAUC (0 to infinity) in human plasma at 80 mg administered as single dose; format: ADME, cell-free; procedure, shortened: as §1
[22] = Cmax in human plasma at 80 mg administered as single dose; format: ADME, organism-based; design: dose 80 mg; procedure, shortened: as §2
Plasma [23] = assay: fAUC (0 to infinity) in human plasma at 320 mg administered as single dose; format: ADME, cell-free; procedure, shortened: as §1
Plasma [24] = assay: fCmax in human plasma at 240 mg administered as single dose; format: ADME, cell-free; procedure, shortened: as §1
[25] = AUC (0 to infinity) in human plasma at 240 mg administered as single dose; format: ADME, cell-free; design: dose 240 mg, time infinity; procedure, shortened: as §2
[26] = Cmax in human plasma at 3 mg administered as single dose; format: ADME, organism-based; design: dose 3 mg; procedure, shortened: as §2
Homo sapiens [27] = assay: Inhibition of HMG-CoA reductase in human assessed as decrease in AUC (0 to 72 hrs) of mevalonate level in plasma at 10 mg administered as single dose relative to control; format: functional
Homo sapiens [28] = assay: Inhibition of HMG-CoA reductase in human assessed as decrease in AUC (0 to 72 hrs) of mevalonate level in plasma at 3 mg administered as single dose relative to control; format: functional
Homo sapiens [29] = assay: Inhibition of HMG-CoA reductase in human assessed as decrease in AUC (0 to 24 hrs) of mevalonate level in plasma at 10 mg administered as single dose relative to control; format: functional
Homo sapiens [30] = assay: Inhibition of HMG-CoA reductase in human assessed as decrease in AUC (0 to 24 hrs) of mevalonate level in plasma at 240 mg administered as single dose relative to control; format: functional
Rattus norvegicus = assay: Inhibition of HMG-CoA reductase in Sprague-Dawley rat assessed as reduction of mevalonate level in plasma at 10 mg/kg, po administered as single dose after 24 hrs relative to control; format: functional
[31] = Cmax in human plasma at 240 mg administered as single dose; format: ADME, organism-based; design: dose 240 mg; procedure, shortened: as §2
[32] = Cmax in human plasma at 10 mg administered as single dose; format: ADME, organism-based; design: dose 10 mg; procedure, shortened: as §2
Plasma [33] = assay: fCmax in human plasma at 120 mg administered as single dose; format: ADME, cell-free; procedure, shortened: as §1
[34] = Cmax in human plasma at 120 mg administered as single dose; format: ADME, organism-based; design: dose 120 mg; procedure, shortened: as §2
Homo sapiens [35] = assay: Inhibition of HMG-CoA reductase in human assessed as decrease in AUC (0 to 72 hrs) of mevalonate level in plasma at 240 mg administered as single dose relative to control; format: functional
[36] = Terminal half life in human plasma at 320 mg administered as single dose; format: ADME, cell-free; conditions: read-out: beta t1/2 (converted)
Plasma [37] = assay: fAUC (0 to infinity) in human plasma at 10 mg administered as single dose; format: ADME, cell-free; procedure, shortened: as §1
Hepatocyte = assay: Inhibition of cholesterol synthesis in rat hepatocytes assessed as reduction of [14C]-cholesterol level using [14C]-acetic acid preincubated for 4 hrs before addition of [14C]-acetic acid by liquid scintillation counting; format: functional, cell-based
Procedure, shortened: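 Cholesterol synthesis inhibition measured in rat hepatocytes and rat myocyte cell line, giving IC50 for each. Mean ± SEM of n ≥ 2 independent determinations.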

Homo sapiens [38] = assay: Inhibition of HMG-CoA reductase in human assessed as decrease in AUC (0 to 24 hrs) of mevalonate level in plasma at 3 mg administered as single dose relative to control; format: functional
[39] = Cmax in human plasma at 320 mg administered as single dose; format: ADME, organism-based; design: dose 320 mg; procedure, shortened: as §2
Homo sapiens [40] = assay: Inhibition of HMG-CoA reductase in human assessed as decrease in AUC (0 to 24 hrs) of mevalonate level in plasma at 320 mg administered as single dose relative to control; format: organism-based; conditions: in vivo
Homo sapiens [41] = assay: Inhibition of HMG-CoA reductase in human assessed as decrease in AUC (0 to 24 hrs) of mevalonate level in plasma at 10 mg administered qd for 14 days relative to control; format: functional
[42] = Cmax in human plasma at 10 mg administered qd for 14 days; format: ADME, organism-based; design: dose 10 mg

Q: With Cc1ccc(CNC(=O)c2nn(-c3ccc(F)cc3)c(CC[C@@H](O)C[C@@H](O)CC(=O)O)c2C(C)C)cc1 as the compound, how does the “inhibition (INH)” value (Homo sapiens [1]) read?
A: -34%

Q: And the fCmax (Plasma [2])?
A: 228 ng/mL

Q: And the “inhibition (INH)” value (Homo sapiens [3])?
A: -29%

Q: What about the AUC(0-inf) [4] of the same compound?
A: 434 ng·h/mL

Q: What about the fCmax (Plasma [5]) of the same compound?
A: 347 ng/mL

Q: What about the half-life [6] of the same compound?
A: 5.27 h

Q: And the “inhibition (INH)” value (Homo sapiens [7])?
A: -17%

Q: What about the fCmax (Plasma [8]) of the same compound?
A: 37.7 ng/mL

Q: What about the Cmax [9] of the same compound?
A: 740 ng/mL

Q: And the “inhibition (INH)” value (Homo sapiens [10])?
A: -8%

Q: What about the AUC(0-inf) [11] of the same compound?
A: 1930 ng·h/mL

Q: And the Ratio (Liver)?
A: 128

Q: What about the half-life [12] of the same compound?
A: 2.55 h

Q: What about the fAUC (Plasma [13]) of the same compound?
A: 22.1 ng·h/mL

Q: And the AUC(0-inf) [14]?
A: 11800 ng·h/mL

Q: And the fCmax (Plasma [15])?
A: 10 ng/mL

Q: And the “inhibition (INH)” value (Homo sapiens [16])?
A: -55%

Q: And the half-life [17]?
A: 8.87 h

Q: What about the AUC(0-inf) [18] of the same compound?
A: 25000 ng·h/mL

Q: What about the half-life [19] of the same compound?
A: 4.54 h

Q: And the Cmax [20]?
A: 196 ng/mL

Q: What about the fAUC (Plasma [21]) of the same compound?
A: 602 ng·h/mL

Q: What about the Cmax [22] of the same compound?
A: 4480 ng/mL

Q: Which results are given for O=C([O-])C[C@H](O)C[C@H](O)CCn1c(-c2ccc(F)cc2)nc(C(=O)NCc2cccc(F)c2)c1C1CC1.[Na+]?
A: fAUC (Plasma [23]): 10.4 ng·h/mL; fCmax (Plasma [24]): 2.69 ng/mL; AUC(0-inf) [25]: 27.2 ng·h/mL; Cmax [26]: 0.0552 ng/mL; inhibition (INH) (Homo sapiens [27]): -13%; inhibition (INH) (Homo sapiens [28]): -10%; inhibition (INH) (Homo sapiens [29]): -25%; inhibition (INH) (Homo sapiens [30]): -56%; inhibition in vivo at 10 mg/kg (Rattus norvegicus): 47%; Cmax [31]: 9.27 ng/mL; Cmax [32]: 0.355 ng/mL; fCmax (Plasma [33]): 0.96 ng/mL; Cmax [34]: 3.31 ng/mL; inhibition (INH) (Homo sapiens [35]): -30%; half-life [36]: 7.36 h; fAUC (Plasma [37]): 0.786 ng·h/mL; IC50 (Hepatocyte): 0.1 nM; inhibition (INH) (Homo sapiens [38]): -5%; Cmax [39]: 44.1 ng/mL; inhibition (INH) (Homo sapiens [40]): -61%

Q: Which “inhibition (INH)” value (Homo sapiens [41]) does the source give for CC(C)c1nc(N(C)S(C)(=O)=O)nc(-c2ccc(F)cc2)c1/C=C/[C@@H](O)C[C@@H](O)CC(=O)O [ROSUVASTATIN] here?
A: 29.9%

Q: What about the Cmax [42] of the same compound?
A: 4.58 ng/mL

— ChEMBL document CHEMBL1781963, “Discovery of novel hepatoselective HMG-CoA reductase inhibitors for treating hypercholesterolemia: a bench-to-bedside case study on tissue selective drug distribution” (Bioorg Med Chem Lett, 2011)
